Data set [1] deals with 3',5'-cyclic-AMP phosphodiesterase 4D (Homo sapiens, UniProt Q08499). As to the kind of experiment: Inhibition of human PDE4D2 expressed in Escherichia coli BL21 (DE3) using cAMP as substrate by PDELight HTS cAMP phosphodiesterase Kit based. The method, boiled down:
(§1)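 Recombinant catalytic domains, His-tag purified, then ion exchange and size exclusion, were tested with the PDELight HTS cAMP kit in stimulation buffer (50 mM Hepes, 100 mM NaCl, 10 mM MgCl2, 0.5 mM EDTA, 0.05 mg/ml BSA, pH 7.5). Dose-response curves gave Ki, expressed as pKi = −log10(Ki ÷ 1000000).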

Data set [2] is described as follows: Metabolic stability in mouse microsomes assessed as compound remaining at 5 uM incubated for 30 mins by UPLC-MS/MS analysis. The format is ADME, Microsome. The settings on record: for Stability: 0.5 h, 5 µM. In short, it runs like this: (§2)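 Compound at 5 µM incubated with 0.5 mg/mL male liver microsomes in potassium phosphate buffer, started with 1 mM NADPH (CYP phase I). Aliquots quenched in cold acetonitrile containing tolbutamide, centrifuged at 4 °C, supernatant analysed by LC-MS. Results given as % parent remaining relative to time 0; mean of at least two experiments; diclofenac as control.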

Data set [3] is described as follows: Metabolic stability in human microsomes assessed as compound remaining at 5 uM incubated for 30 mins by UPLC-MS/MS analysis. The data set is classed as ADME, Microsome. As to conditions: 0.5 h, 5 µM. In short, it runs like this:
as §2

Data set [4] deals with T1, Class 1 phosphodiesterase PDEB1 (Trypanosoma brucei, UniProt Q8WQX9).
T1 sequence (Q8WQX9 whole entry): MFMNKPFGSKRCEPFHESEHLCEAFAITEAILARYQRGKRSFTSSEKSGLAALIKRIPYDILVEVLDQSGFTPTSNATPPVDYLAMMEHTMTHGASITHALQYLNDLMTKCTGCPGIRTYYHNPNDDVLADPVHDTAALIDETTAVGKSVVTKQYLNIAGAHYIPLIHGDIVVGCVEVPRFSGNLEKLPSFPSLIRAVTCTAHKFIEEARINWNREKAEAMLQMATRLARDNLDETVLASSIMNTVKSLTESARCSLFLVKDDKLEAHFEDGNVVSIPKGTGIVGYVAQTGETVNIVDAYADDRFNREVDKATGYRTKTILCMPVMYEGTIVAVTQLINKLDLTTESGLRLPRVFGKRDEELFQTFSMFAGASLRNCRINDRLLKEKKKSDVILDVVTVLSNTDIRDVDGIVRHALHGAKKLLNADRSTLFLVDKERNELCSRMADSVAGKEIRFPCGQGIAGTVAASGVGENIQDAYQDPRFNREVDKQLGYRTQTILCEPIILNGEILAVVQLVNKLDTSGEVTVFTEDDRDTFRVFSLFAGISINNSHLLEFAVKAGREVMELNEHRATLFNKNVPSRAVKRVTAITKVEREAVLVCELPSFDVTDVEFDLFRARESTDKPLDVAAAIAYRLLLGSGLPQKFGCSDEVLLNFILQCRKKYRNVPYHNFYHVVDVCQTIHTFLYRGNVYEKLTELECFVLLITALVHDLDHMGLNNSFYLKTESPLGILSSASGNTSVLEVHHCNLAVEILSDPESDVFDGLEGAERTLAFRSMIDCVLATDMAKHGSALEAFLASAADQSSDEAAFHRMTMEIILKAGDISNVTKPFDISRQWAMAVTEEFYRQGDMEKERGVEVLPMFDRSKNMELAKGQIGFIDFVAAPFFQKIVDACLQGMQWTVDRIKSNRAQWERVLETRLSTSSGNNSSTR
The experiment in a line: Inhibition of Trypanosoma brucei PDEB1 (565 to 918 residues) expressed in Escherichia coli BL21 (DE3) using cAMP as substrate by PDELight HTS cAMP phosphodiesterase Kit based. The method, boiled down: as §1

Another data set deals with Trypanosoma brucei. As to the kind of experiment: Antitrypanosomal activity against Trypanosoma brucei Squib 427 assessed as reduction in parasite growth incubated for 72 hrs by resazurin dye based fluorimetric analysis. As to conditions: Squib 427, 72 h. The data set is classed as functional, organism-based. Background: Alamar Blue is a resazurin reagent that responds to reducing activity.

The nature of data set [5]: Cytotoxicity against human MRC5 SV2 cells assessed as reduction in cell viability incubated for 72 hrs by resazurin dye based fluorimetric assay. The settings on record: MRC-5 SV2, 72 h. The method, boiled down:
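MRC-5 SV2 fibroblasts grown in Earl's MEM with 5% FBSi, L-glutamine and bicarbonate; 1×10^4 cells/well treated 72 h at 37 °C, 5% CO2; resazurin viability read fluorimetrically (ex 550, em 590 nm). Five 4-fold dilutions from a 64 µM top concentration; IC50 derived from % viability reduction vs untreated wells; tamoxifen as reference.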

Each structure is given as a SMILES string.

Chain of 3',5'-cyclic-AMP phosphodiesterase 4D (Q08499 whole entry, the tested form may be a part): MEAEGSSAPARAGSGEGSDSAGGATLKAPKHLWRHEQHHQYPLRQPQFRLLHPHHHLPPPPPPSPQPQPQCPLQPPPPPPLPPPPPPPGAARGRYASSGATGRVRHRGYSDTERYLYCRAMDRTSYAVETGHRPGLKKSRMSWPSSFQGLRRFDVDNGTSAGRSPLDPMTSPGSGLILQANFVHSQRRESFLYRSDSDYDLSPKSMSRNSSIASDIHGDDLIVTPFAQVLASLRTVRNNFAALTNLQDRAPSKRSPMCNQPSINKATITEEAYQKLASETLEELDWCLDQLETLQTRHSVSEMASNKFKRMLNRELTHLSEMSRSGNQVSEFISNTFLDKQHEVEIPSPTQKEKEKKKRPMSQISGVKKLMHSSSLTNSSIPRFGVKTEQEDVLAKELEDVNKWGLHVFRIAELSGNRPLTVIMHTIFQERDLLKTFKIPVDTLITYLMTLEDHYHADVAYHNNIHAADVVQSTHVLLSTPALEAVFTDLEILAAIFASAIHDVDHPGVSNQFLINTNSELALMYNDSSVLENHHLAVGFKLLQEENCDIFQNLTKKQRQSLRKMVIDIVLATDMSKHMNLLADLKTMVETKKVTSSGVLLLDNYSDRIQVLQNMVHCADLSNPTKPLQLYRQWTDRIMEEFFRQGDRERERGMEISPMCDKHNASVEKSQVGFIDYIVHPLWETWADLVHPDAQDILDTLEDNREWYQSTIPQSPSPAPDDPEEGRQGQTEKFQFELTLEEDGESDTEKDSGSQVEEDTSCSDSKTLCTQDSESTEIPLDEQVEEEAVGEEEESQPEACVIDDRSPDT

One may read the Ki as a dissociation constant, usually derived from enzyme kinetics or from competition with a known ligand. A higher Ki goes with weaker binding. By IC50 is commonly meant the concentration at which inhibition is half-maximal. In the case of `COc1ccc(C2=NN(C3CCN(C(=O)CN4C(=O)CC(C)(C)CC4=O)CC3)C(=O)[C@@H]3CCCC[C@H]23)cc1OC`, the Ki in data set [1] is 0.000162 µM; in data set [4], 0.0851 µM. In addition, the Stability entry in data set [2] and in data set [3] was “Stable” throughout. In addition, the figures for the IC50 (with Trypanosoma brucei; in data set [5]) were 1.95 µM and 56.2 µM, respectively.

On to `COc1ccc(C2=NN(C3CCN(c4nc(N)c5sccc5n4)CC3)C(=O)[C@@H]3CC=CC[C@H]23)cc1OC`, for which the Ki in data set [1] was 0.000676 µM; in data set [4] it was 0.339 µM. Besides, the Stability entry in data set [2] and in data set [3] was “Stable” each time. The IC50 with Trypanosoma brucei was 1.78 µM; in data set [5], 64.6 µM.

Take `COc1ccc(C2=NN(C3CCN(C(=O)CN4C(=O)CC(C)(C)CC4=O)CC3)C(=O)[C@@H]3CC=CC[C@H]23)cc1OC`: the results for the Ki in data set [1] and in data set [4] were 0.000123 µM and 0.0437 µM, respectively. In data set [2] (read-out: Stability), the remaining at 0.5 h, 5 µM came to 6.7%. In addition, in data set [3], the Stability result is reported as “Stable”. Further, the IC50 in the data set on Trypanosoma brucei is 0.447 µM; in data set [5], 44.7 µM.

Consider `COc1ccc(C2=NN(C3CN(C(=O)CN4C(=O)CC5(CCCCC5)CC4=O)C3)C(=O)[C@@H]3CC=CC[C@H]23)cc1OC`, for which the Ki is 0.000851 µM in data set [1] and 0.0912 µM in data set [4]. Further, the Stability result in data set [2] and in data set [3] was “Stable” throughout. The IC50 in the data set on Trypanosoma brucei was 1.15 µM; in data set [5], 64.6 µM.

These data come from ChEMBL document CHEMBL4402584, “Lead Optimization of Phthalazinone Phosphodiesterase Inhibitors as Novel Antitrypanosomal Compounds” (J Med Chem, 2020).
